# Experimental data as given in ChEMBL document CHEMBL5247600, “Rational design of metabolically stable HDAC inhibitors: An overhaul of trifluoromethyl ketones” (Eur J Med Chem, 2022).
# pIC50: −log10 of the molar value. The source made the active and inactive calls. No cut-off for these calls is given here.
# Legend:
# [1] = test system: HCT-116; assay: Anticancer activity against human HCT-116 cells assessed as cell growth inhibition incubated for 3 days by methylene blue staining based colorimetric assay; assay type: functional; conditions: HCT-116, 72 h
# [2] = test system: HCT-116; assay: Induction of apoptosis in human HCT116 cells assessed as increase in cleaved PARP1 level at 5 to 10 uM incubated for 24 hrs by Western blot analysis; assay type: functional, cell-based; conditions: dose 5-10 µM
# In short: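 HCT116 cells treated 24 h at the indicated concentrations. Lysates normalized by BCA, run on 12.5% SDS-PAGE and transferred to PVDF. Blocked 1 h in 5% milk/PBST, primary antibody against cleaved PARP overnight at 4 °C, then HRP secondary 1:10 000 and ECL detection.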
# [3] = test system: Panel NCI-60 (60 carcinoma cell lines); assay: Anticancer activity against human Panel NCI-60 (60 carcinoma cell lines) cells assessed as cell growth inhibition at 10 uM incubated for 3 days by methylene blue staining based colorimetric assay relative to control; assay type: functional; set-up: scale not given: the % may be the effect or the level left; conditions: time 3 day
# In short: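 NCI-60 one-dose screen at a single concentration of 10 μM. Read-out is mean growth percentage across the panel; positive values denote cytostatic activity and negative values cytotoxicity.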
# [4] = test system: Panel NCI-60 (60 carcinoma cell lines); assay: Anticancer activity against human Panel NCI-60 (60 carcinoma cell lines) cells assessed as total cell growth inhibition incubated for 3 days by methylene blue staining based colorimetric assay relative to control; assay type: functional; conditions: 72 h, time 3 day
# In short: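 NCI-60 five-dose screen at five concentrations. […] TGI is the concentration giving total growth inhibition.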
# [5] = test system: Panel NCI-60 (60 carcinoma cell lines); assay: Anticancer activity against human Panel NCI-60 (60 carcinoma cell lines) cells assessed as cell growth inhibition incubated for 3 days by methylene blue staining based colorimetric assay relative to control; assay type: functional; conditions: 72 h, time 3 day
# In short: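 NCI-60 five-dose screen at five concentrations. TGI is the concentration giving total growth inhibition.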
Structure (SMILES),pIC50 [1],further results
C/C(=N\O)C(=O)NCCCCCCC(=O)Nc1ccccc1,< 4.00,
O=C(CCCCCCNC(=O)C(O)(O)C(F)(F)F)Nc1nc(-c2ccccc2)c(-c2ccccc2)s1,4.52,
O=C(CCCCCNC(=O)c1ccc[nH]1)Nc1ccccc1,< 4.00,
O=C(CCCCCCNC(=O)C(O)(O)C(F)(F)F)Nc1ncc(-c2ccc(Br)cc2)s1,,Activity [2]: Active; Activity [3]: -11.47%; TGI [4]: 11.4 µM
O=C(CCCCCCC(O)C(F)(F)F)Nc1ccccc1 (configuration not stated),< 4.40,
CC(=O)C(=O)NCCCCCC(=O)Nc1ccccc1,< 4.00,
O=C(CCCCCCNC(=O)C(O)(O)C(F)(F)F)Nc1nc2ccc(Br)cc2s1,4.99,
O=C(CCCCCCNC(=O)C(O)(O)C(F)(F)F)Nc1ccc(Br)cc1,,GI50 [5]: 3.16 µM; Activity [3]: 2.58%; TGI [4]: 20.9 µM
O=C(CCCCCCNC(=O)C(O)(O)C(F)(F)F)Nc1ccc(-c2ccccc2)cc1,,Activity [3]: 2.1%; TGI [4]: 15.1 µM
Cc1nc(NC(=O)CCCCCCNC(=O)C(O)(O)C(F)(F)F)sc1-c1ccccc1,4.99,
O=C(CCCCCCNC(=O)c1cc(=O)c(O)co1)Nc1ccccc1,< 4.00,
O=C(CCCCCCNC(=O)C(O)(O)C(F)(F)F)Nc1ccc(S(F)(F)(F)(F)F)cc1,5.04,
O=C(CCCCCCCNC(=O)C(O)(O)C(F)(F)F)Nc1ccccc1,4.38,
CC(=O)c1ccc(NC(=O)CCCCCCNC(=O)C(O)(O)C(F)(F)F)cc1,4.92,
O=C(CCCCNC(=O)C(O)(O)C(F)(F)F)Nc1ccccc1,4.69,
O=C(CCCCCCNC(=O)C(O)(O)C(F)(F)F)Nc1nc2ccc(Br)cc2o1,4.92,
O=C(CCCCCCNC(=O)C(O)(O)C(F)(F)F)Nc1ncc(-c2ccccc2)s1,,Activity [3]: -10.06%
O=C(CCCCCCNC(=O)C(O)(O)C(F)(F)F)Nc1ccc(Cl)cc1,5.37,GI50 [5]: 5.13 µM; Activity [3]: 15.99%; TGI [4]: 26.9 µM
O=C(CCCCCCNC(=O)C(O)(O)C(F)(F)F)Nc1ccccc1,5.04,
COc1ccccc1NC(=O)CCCCCCNC(=O)C(O)(O)C(F)(F)F,5.00,
CC(=O)C(=O)NCCCCC(=O)Nc1ccccc1,< 4.00,
C/C(=N\O)C(=O)NCCCCCC(=O)Nc1ccccc1,< 4.00,
C/C(=N\O)C(=O)NCCCCC(=O)Nc1ccccc1,< 4.00,
NC(=O)C(=O)NCCCCCCCC(=O)Nc1ccccc1,< 4.00,
O=C(CCCCCCNC(=O)C(O)(O)C(F)(F)F)Nc1nc2ccccc2o1,5.46,
Cc1ccc(S(=O)(=O)Nc2ccc(NC(=O)CCCCCCNC(=O)C(O)(O)C(F)(F)F)cc2)cc1,4.76,
O=C(CCCCCCNC(=O)C(O)(O)C(F)(F)F)Nc1cccc2ccccc12,5.19,
O=C(CCCCCCNC(=O)C(O)(O)C(F)(F)F)Nc1ccc(C(=O)c2ccccc2)cc1,< 4.40,
O=C(CCCCCCNC(=O)C(O)(O)C(F)(F)F)Nc1nc2ccc(F)cc2s1,5.19,
